In ChEMBL document CHEMBL1130334, “Effect of plasma protein binding on in vivo activity and brain penetration of glycine/NMDA receptor antagonists” (J Med Chem, 1997):

How the values were obtained:
Albumin = Albumin (Homo sapiens, UniProt P02768); assay: Human serum albumin index was measured by retention time on an HPLC column containing human albumin
Outline: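 HPLC on a column containing human serum albumin. Retention volume of each compound is divided by that of a reference standard and normalized so the standard equals 100.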

[1] = biological target: Glutamate NMDA receptor (Rattus norvegicus) (UniProt P35439+Q00959+Q00960+Q00961+Q62645+Q8VHN2+Q9R1M7); assay: Protein binding index(PBI) reflects the relative displacement of [3H]glycine from rat cortical membranes in the presence and absence of 0.2% human serum albumin; assay type: cell membranes; settings: Membrane
Outline: (§1)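 [³H]glycine displacement from rat cortical membranes, with and without 0.2% (w/v) human serum albumin. Separation by centrifugation. Index = IC50 with albumin / IC50 without albumin.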

Mus musculus [2] = assay: Anticonvulsant activity measured by its ability to protect against audiogenic seizure in DBA/2 mice when dosed intraperitoneally 30 min prior to seizure induction.; assay type: functional; settings: ip
Outline: (§2)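 DBA/2 mice, compound dosed intraperitoneally 30 min before induction of audiogenic seizures. Reported as ED50 (mg/kg and μmol/kg) or as number protected/number tested at a single dose. For some compounds the test was run 10 min after dosing.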

Glutamate NMDA receptor = assay: Affinity for the glycine binding site on rat N-methyl-D-aspartate glutamate receptor 1, determined by displacement of the glycine site antagonist [3H]L-689,560 from rat cortical membranes; assay type: cell membranes, Membrane
Rattus norvegicus = organism: Rattus norvegicus; assay: Clearance into cortex from rat plasma or PBS; assay type: ADME, organism-based; settings: in vivo
Outline: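 Rat in situ brain perfusion (Takasato method, Gratton modifications). Compound is dissolved in phosphate-buffered saline and perfused 10 s, or dissolved in rat plasma and perfused 60 s. Drug in cortex is measured and clearance from the perfusate into cortex is calculated (mL s⁻¹ g⁻¹ × 10⁴). Mean with SEM, n = 4.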

[3] = Partition coefficient (logP); assay type: physicochemical; settings: octanol/water
Outline: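 Octanol/pH 7.4 buffer partition; values were either measured or calculated from tables of π values.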

Mus musculus [4] = assay: Anti convulsant activity of compound was measured by its ability to protect against audiogenic seizure in DBA/2 mice when dosed intraperitoneally 30 min prior to seizure induction.; assay type: functional; settings: ip; outline: as §2
[5] = Protein binding index(PBI) is the ratio of binding affinities for the displacement of [3H]-glycine from rat cortical membranes in the presence and absence of 0.2% human serum albumin; assay type: functional, cell membranes; settings: Membrane; outline: as §1

Chain of Albumin (P02768 whole entry): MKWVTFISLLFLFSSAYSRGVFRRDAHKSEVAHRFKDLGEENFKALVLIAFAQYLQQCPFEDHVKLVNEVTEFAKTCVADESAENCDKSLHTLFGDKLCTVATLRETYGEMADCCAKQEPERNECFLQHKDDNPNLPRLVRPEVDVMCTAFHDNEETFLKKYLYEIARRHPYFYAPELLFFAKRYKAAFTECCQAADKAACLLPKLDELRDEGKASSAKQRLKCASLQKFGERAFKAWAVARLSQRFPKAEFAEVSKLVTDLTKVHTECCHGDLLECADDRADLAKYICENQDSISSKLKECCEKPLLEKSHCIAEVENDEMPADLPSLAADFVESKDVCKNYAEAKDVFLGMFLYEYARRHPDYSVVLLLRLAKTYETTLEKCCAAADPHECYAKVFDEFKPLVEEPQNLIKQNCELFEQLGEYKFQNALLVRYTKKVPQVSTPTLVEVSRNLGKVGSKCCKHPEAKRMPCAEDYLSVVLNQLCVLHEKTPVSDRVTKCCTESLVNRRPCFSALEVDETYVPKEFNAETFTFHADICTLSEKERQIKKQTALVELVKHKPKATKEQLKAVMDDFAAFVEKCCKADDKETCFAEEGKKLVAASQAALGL

| Compound | HSAI (Albumin) | IC50 (Glutamate NMDA receptor) | further results |
| --- | --- | --- | --- |
| Oc1nc2cc(Cl)ccc2c(O)c1-c1cccc(-n2ccc3ccccc32)c1 | 322 | – | – |
| Oc1nc2cc(Cl)ccc2c(O)c1-c1cccc(Oc2ccsc2)c1 | – | – | PBI [1]: 127; ED50 (Mus musculus [2]): 0.75 mg/kg |
| Cc1ccccc1Oc1cccc(-c2c(O)nc3cc(Cl)ccc3c2O)c1 | 163 | 1.3 nM | – |
| CC/C=C1\NC(=O)C(c2cccc(Oc3ccccc3)c2)=C1O | 42 | 684 nM | PBI [1]: 32 |
| CCOC(=O)c1c(O)c2ccc(I)cc2[nH]c1=O | 7 | 30000 nM | – |
| COCCOCOc1ccc(Cc2cccc(-c3c(O)nc4cc(Cl)ccc4c3O)c2)cc1 | 56 | 3.6 nM | – |
| Oc1nc2cc(Cl)ccc2c(O)c1-c1ccco1 | 6 | – | – |
| COC(=O)c1c(O)c2ccc(Cl)cc2[nH]c1=O | 3 | – | Cortex_Clearance (Rattus norvegicus): 2.8 ml s-1 (10e4*g)-1; PBI [1]: 5.4 |
| Oc1nc2cc(Cl)ccc2c(O)c1-c1cccc(Cc2ccc(CCN3CCOCC3)cc2)c1 | 49 | 9 nM | logP [3]: 3.01 |
| CCc1cc(Cl)cc2nc(O)c(-c3cccc(Oc4ccccc4)c3)c(O)c12 | 837 | 1.95 nM | – |
| Oc1nc2cc(Cl)ccc2c(O)c1-c1cccc(C#Cc2ccccc2)c1 | 577 | 34.3 nM | – |
| Cc1cn(-c2c(O)nc3cc(Cl)ccc3c2O)c2ccccc12 | 57 | – | – |
| COc1cccc(-c2c(O)nc3cc(Cl)ccc3c2O)c1 | 10 | 204 nM | – |
| COCOc1ccc(Cc2cccc(-c3c(O)c4ccc(Cl)cc4[nH]c3=O)c2)cc1 | 78 | 2.2 nM | logP [3]: 3.34; ED50 (Mus musculus [4]): 0.5 mg/kg |
| O=c1[nH]c2ccccc2c(O)c1-c1ccccc1 | 2 | 7500 nM | – |
| CN(C)Cc1sccc1Oc1cccc(-c2c(O)nc3cc(Cl)ccc3c2O)c1 | 13 | 32.6 nM | – |
| O=C(c1ccc(Br)s1)c1c(O)nc2cc(Cl)ccc2c1O | 40 | 954 nM | – |
| Cc1ccc(Oc2cccc(-c3c(O)nc4cc(Cl)ccc4c3O)c2)cc1 | 310 | 7.8 nM | – |
| O=C(Cc1ccccc1)c1c(O)c2ccc(Cl)cc2[nH]c1=O | 28 | – | logP [3]: 1.66 |
| Oc1nc2cc(Cl)ccc2c(O)c1-c1ccc(Oc2ccccc2)cc1 | 159 | – | ED50 (Mus musculus [2]): 8.3 mg/kg |
| C=C(C)COc1cccc(C2=C(O)/C(=C/CC)NC2=O)c1 | 13 | – | PBI [5]: 12.1 |
| CSc1ccc(Cc2cccc(-c3c(O)nc4cc(Cl)ccc4c3O)c2)cc1 | 267 | 2.4 nM | – |
| Cn1cccc1-c1c(O)nc2cc(Cl)ccc2c1O | 3 | 818 nM | – |
| Oc1nc2cc(Cl)ccc2c(O)c1-c1cccc(NCc2ccsc2)c1 | 68 | – | – |
| Oc1nc2cc(Cl)ccc2c(O)c1-c1ccsc1 | 11 | 352 nM | – |
| O=C(c1ccccc1)c1cccc(-c2c(O)nc3cc(Cl)ccc3c2O)c1 | 58 | 3.6 nM | – |

| Compound | HSAI (Albumin) | IC50 (Glutamate NMDA receptor) | further results |
| --- | --- | --- | --- |
| O=C(OCCc1cccs1)c1c(O)nc2cc(Cl)ccc2c1O | 44 | – | – |
| CCc1cc(Cl)cc2nc(O)c(-c3ccccc3)c(O)c12 | 103 | – | – |
| O=C(c1c(O)nc2cc(Cl)ccc2c1O)C1CC1 | 6 | – | logP [3]: 0.35 |
| N[C@H](Cc1cc(I)c(OCCc2ccc(O)cc2)c(I)c1)C(=O)O | 16 | 426 nM | PBI [1]: 41; logP [3]: 2 |
| O=C(/C=C/c1c(C(=O)O)[nH]c2cc(Cl)cc(Cl)c12)Nc1ccccc1 | 197 | 1 nM | logP [3]: 2.24 |
| O=c1[nH]c2cc(Cl)ccc2c(O)c1-c1cccc(Oc2ccsc2)c1 | 82 | – | logP [3]: 2.75 |
| O=C(c1c(O)nc2cc(Cl)ccc2c1O)c1csc2ccccc12 | 59 | 2230 nM | – |
| CCOC(=O)c1c(O)c2ccc(Cl)cc2[nH]c1=O | – | 16700 nM | logP [3]: 0.7 |
| Oc1nc2cc(Cl)ccc2c(O)c1-c1ccc2c(c1)Oc1ccccc1O2 | 260 | – | logP [3]: 4.5 |
| Oc1nc2cc(Cl)ccc2c(O)c1-c1cccc(OCc2ccccc2)c1 | 118 | 12.2 nM | – |
| Oc1nc2cc(Cl)ccc2c(O)c1-c1cccc(C2=CCc3ccccc32)c1 | 571 | 6 nM | – |
| Cc1ccc(-c2c(O)nc3cc(Cl)ccc3c2O)cc1 | 13 | 391 nM | – |
| COc1ccc(CCOc2c(I)cc(C[C@@H](N)C(=O)O)cc2I)cc1 | 32 | 545 nM | PBI [1]: 11.7; logP [3]: 2.65 |
| O=c1[nH]c2cc(Cl)c(Cl)c([N+](=O)[O-])c2[nH]c1=O [LICOSTINEL] | 28 | 2.8 nM | ED50 (Mus musculus [2]): 3.3 mg/kg |
| CNCc1ccc(Cc2cccc(-c3c(O)nc4cc(Cl)ccc4c3O)c2)cc1 | 13 | 124 nM | – |
| NCc1ccc(CC(=O)N[C@H]2C[C@H](C(=O)O)Nc3cc(Cl)cc(Cl)c32)cc1 | 2 | 38.5 nM | PBI [1]: 1.1; ED50 (Mus musculus [2]): 30 mg/kg |
| Oc1ccccc1-c1cc2ccc(Cl)cc2nc1O | 15 | – | PBI [1]: 8.2 |
| CCOC(=O)c1c(O)c2ccc([N+](=O)[O-])cc2[nH]c1=O | 1 | – | – |
| Cc1cccc(-c2c(O)nc3cc(Cl)ccc3c2O)c1 | 14 | 84 nM | – |
| Oc1nc2cc(Cl)ccc2c(O)c1-c1cccc(Cc2cccc3ccccc23)c1 | 629 | 27.9 nM | – |
| Nc1c(-c2ccccc2)c(=O)[nH]c2cc(Cl)ccc12 | 7 | 6750 nM | – |
| C=C(C)COc1cccc(-c2c(O)nc3cc(Cl)ccc3c2O)c1 | 31 | 10.9 nM | – |
| O=C(OCC#Cc1cccc(O)c1)c1c(O)c2ccc(Cl)cc2[nH]c1=O | 213 | – | – |
| Oc1nc2cc(Cl)ccc2c2oc3ccccc3c12 | 70 | – | PBI [1]: 28.5; logP [3]: 4.34 |
| O=C1Nc2cc(Cl)ccc2CC1[N+](=O)[O-] (configuration not stated) | 7 | – | ED50 (Mus musculus [2]): 13.5 mg/kg; logP [3]: 0.62 |
| Oc1nc2cc(Cl)ccc2c(O)c1-c1cccc(OCC2CC2)c1 | 21 | 37.8 nM | – |

| Compound | HSAI (Albumin) | IC50 (Glutamate NMDA receptor) | further results |
| --- | --- | --- | --- |
| C=CCOC(=O)c1c(O)c2ccc(Cl)cc2[nH]c1=O | 6 | – | – |
| O=c1[nH]c2cc(Cl)ccc2c(O)c1-c1cccc(Cc2ccccc2)c1 | 126 | – | logP [3]: 2.83 |
| O=C(O)c1cccc(-c2c(O)nc3cc(Cl)ccc3c2O)c1 | 9 | 75.6 nM | – |
| O=C(CC1CCc2cc(Br)cc3[nH]c(=O)c(=O)n1c23)Nc1ccccc1 (configuration not stated) | 24 | 24 nM | logP [3]: 2.78 |
| Oc1nc2cc(Cl)ccc2c(O)c1-c1cccc(Cc2ccoc2)c1 | 50 | 8.9 nM | – |
| O=C(c1cccs1)c1c(O)c2ccc(Cl)cc2[nH]c1=O | 9 | 1090 nM | – |
| Oc1nc2ccccc2c(O)c1-c1ccccc1 | – | – | PBI [1]: 3.1; ED50 (Mus musculus [2]): 10.9 mg/kg |
| CC(=O)c1cc(Cc2cccc(-c3c(O)c4ccc(Cl)cc4[nH]c3=O)c2)ccc1O | 75 | 42.7 nM | – |
| O=C(c1ccc(Cl)s1)c1c(O)nc2cc(Cl)ccc2c1O | 26 | 1520 nM | – |
| CN(Cc1cccc(-c2c(O)nc3cc(Cl)ccc3c2O)c1)c1ccccc1 | 140 | 11.7 nM | – |
| O=C(OCCc1ccsc1)c1c(O)nc2cc(Cl)ccc2c1O | 45 | 3000 nM | – |
| O=C(c1ccco1)c1c(O)nc2cc(Cl)ccc2c1O | 3 | – | – |
| O=C(O)c1cc(O)c2ccc(Cl)cc2n1 [7-CHLOROKYNURENIC ACID] | 2 | – | logP [3]: 1.15 |
| Cc1ccc(-c2c(O)c3ccc(Cl)cc3[nH]c2=O)o1 | 8 | 481 nM | Cortex_Clearance (Rattus norvegicus): 4.4 ml s-1 (10e4*g)-1 |
| Oc1nc2cc(Cl)ccc2c(O)c1-c1cccc(Cc2ccccc2)c1 | – | – | PBI [1]: 758; ED50 (Mus musculus [2]): 1.3 mg/kg |
| COc1ccc(-c2c(O)c3ccc(Cl)cc3[nH]c2=O)cc1 | 8 | 421 nM | – |
| O=C(CCc1c(C(=O)O)[nH]c2cc(Cl)cc(Cl)c12)Nc1ccccc1 | 142 | 36.4 nM | – |
| O=C(O)c1cc(O)c2c(Cl)cc(Cl)cc2n1 | 5 | – | PBI [1]: 26.5; logP [3]: -0.44 |
| O=[N+]([O-])c1cc([N+](=O)[O-])c2nc(O)c(O)nc2c1 | 4 | – | – |
| COc1ccccc1Cc1cccc(-c2c(O)nc3cc(Cl)ccc3c2O)c1 | 118 | 8 nM | – |
| Oc1nc2cc(Cl)ccc2c(O)c1-c1cccc(-c2ccccc2)c1 | 117 | – | – |
| Oc1nc2cc(Cl)ccc2c(O)c1-c1ccc(F)cc1 | 8 | 658 nM | – |
| Nc1c(-c2ccccc2)c(O)nc2cc(Cl)ccc12 | – | – | PBI [1]: 3.7 |
| COc1ccc(Cc2cccc(-c3c(O)c4ccc(Cl)cc4[nH]c3=O)c2)cc1 | 97 | 4.5 nM | PBI [1]: 193; ED50 (Mus musculus [2]): 0.7 mg/kg; logP [3]: 2.81 |
| O=c1[nH]c2cc(Cl)ccc2c(O)c1-c1cccc(NCc2ccccc2)c1 | 76 | 9.6 nM | – |
